A selection: hits, their analogues and other compounds. The true share with any hit is near 4.1%.
MrgX1 antag: blocks BAM8-22 activation of human MrgX1 receptor | Q96LB2 | MRGX1-HEK293 calcium flux, Fluo-4, BAM8-22 antagonism; active compounds read low | B-score at 10 µM | 310,000 compounds, 1.3% hits | AID 588676;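 active means calcium-response B-score plate-corrected more than 3 library SD below zero, starting fluorescence within 5 deviations, no agonist response on first addition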;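 further: peak minus trough fluorescence over baseline after final BAM8-22 challenge near maximal dose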
RGS4 act: potentiators or activators of RGS4; HEK293 M3R/inducible RGS4, carbachol calcium flux Fluo4; active compounds read low; B-score at 10 µM; 310,000 compounds, 0.92% hits;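 active means B-score of the integrated calcium signal more than 4 SD below the library mean, with starting fluorescence not abnormally high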;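 further: negative B-score means reduced calcium response which marks RGS4 activation or potentiation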
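test system = HEK293 cells with stable M3R and inducible RGS4 | schedule = recording 10 s baseline at 1 Hz, 100 s post-agonist | technique = Fluo4-AM (2 µM) calcium-flux fluorescence, kinetic read | measure = Agonist-evoked peak-minus-minimum fluorescence over baseline, integrated ratio, B score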
Kir21 inh: Kir2.1 (mouse) channel inhibition. P35561. HEK293-Kir2.1, FluxOR thallium flux fluorescence; active compounds read low. B-score at 10 µM. 310,000 compounds, 0.85% hits. AID 1672;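 active means fluorescence ratio B-score at or below minus 3 SD of library scores, with starting-brightness B-score within 2 SD, cut at about -4.2 in these data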;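 further: channel flux triggered by added potassium and thallium sulfate stimulus; B-score of peak minus minimum fluorescence over baseline after thallium stimulus; more negative B-score means stronger Kir2.1 block with less thallium influx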
Target sequence (P35561 whole entry, looked up): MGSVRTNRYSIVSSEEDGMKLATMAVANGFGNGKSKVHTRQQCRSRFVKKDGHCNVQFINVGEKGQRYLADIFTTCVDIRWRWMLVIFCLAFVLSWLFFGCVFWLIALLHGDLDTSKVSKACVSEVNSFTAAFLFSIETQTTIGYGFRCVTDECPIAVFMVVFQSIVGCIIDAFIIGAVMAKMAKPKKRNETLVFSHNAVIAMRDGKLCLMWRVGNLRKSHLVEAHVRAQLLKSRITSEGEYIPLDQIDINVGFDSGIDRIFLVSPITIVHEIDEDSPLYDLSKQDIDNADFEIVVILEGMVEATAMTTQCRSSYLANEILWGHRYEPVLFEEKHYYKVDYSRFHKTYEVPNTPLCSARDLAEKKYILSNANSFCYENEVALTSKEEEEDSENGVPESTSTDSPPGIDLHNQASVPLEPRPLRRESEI
RGS4 inh: inhibitors of human RGS4 | P49798 | HEK293 M3R/RGS4 inducible, Fluo-4 calcium flux; active compounds read high; triggered by carbachol at its EC20 | B-score at 10 µM | 310,000 compounds, 0.45% hits | AID 463165;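 active means B-score, a plate-corrected calcium signal, over three deviations above library mean, with baseline fluorescence within five deviations of library mean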;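 further: RGS4 expression induced by doxycycline in cells with stable M3 receptor; B-score is computed from the integrated fluorescence ratio over baseline after carbachol; higher B-score means a larger calcium signal and so more RGS4 inhibition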
Target sequence (P49798 whole entry, looked up): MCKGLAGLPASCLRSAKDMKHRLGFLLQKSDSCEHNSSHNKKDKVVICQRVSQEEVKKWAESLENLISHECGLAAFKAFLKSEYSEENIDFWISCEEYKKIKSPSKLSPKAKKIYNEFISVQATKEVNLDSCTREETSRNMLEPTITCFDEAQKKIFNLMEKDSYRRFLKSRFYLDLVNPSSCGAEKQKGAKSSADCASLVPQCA
MrgX1 allo act: human MrgX1 positive allosteric modulation, primary screen; B-score at 10 µM; 310,000 compounds, 0.63% hits; Q96LB2; MrgX1-HEK293, Fluo-4 calcium flux, FDSS; active compounds read high;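 active means plate-corrected calcium response at least 3 library SD above typical, normal starting fluorescence, not activating the receptor alone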;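 further: compound read alongside a low EC10 to EC30 dose of BAM8-22 agonist; peak minus trough fluorescence over baseline measured at the second addition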
MrgX1 ag: activates human MrgX1 receptor signaling; MrgX1-HEK293 cells, Fluo-4 calcium fluorescence, agonist mode; active compounds read high; B-score at 10 µM; 310,000 compounds, 0.44% hits; AID 588627;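 active means calcium response B-score plate-corrected fluorescence ratio at least 3 library SD, with starting fluorescence B-score inside 5 SD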
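System: HEK293 cells stably expressing human MrgX1 receptor; Dosing: test compound in the initial addition of three; Schedule: overnight plating, then 30 min 37 °C plus 30 min room-temperature dye loading; Detection: kinetic calcium dye fluorescence, Fluo-4 NW; Controls: per-plate positive and negative controls for Z′ factor.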
RGS4 activ val: RGS4 activation, validation assay | inhibition, % at 10 µM | AID 602282 | 1,100 compounds, 89% hits | HEK293 M3R/RGS4 inducible, carbachol calcium flux Fluo4 | shares compounds with RGS4 act;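 active means inhibition above 3 SD of the buffer control wells, cut at about 41% in these data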;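 further: signal is the integrated peak-minus-minimum Fluo4 fluorescence over baseline ratio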
RGS4 act ctr: activity in cells without induced RGS4 expression; shares compounds with RGS4 act; HEK293 M3R non-induced RGS4, Fluo4 calcium flux; after carbachol challenge at its EC90; AID 602283; 1,100 compounds, 82% hits; inhibition, % at 10 µM;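 active means inhibition exceeding 3 SD of buffer-only control wells, cut at about 26% in these data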;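 further: percent drop in integrated peak-minus-baseline over baseline Fluo4 ratio after carbachol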
* marks the source's active call; other numbers are inactive results.

`CCOC(=O)c1c(C)[nH]c(C(=O)OCC(=O)c2c(N)n(C)c(=O)n(C)c2=O)c1C` gave MrgX1 antag inactive, RGS4 act inactive, Kir21 inh -1.19, RGS4 inh inactive, MrgX1 allo act inactive and MrgX1 ag inactive.
For Cc1c(C(=O)OCCN2CCCCC2)oc2ccccc12 the results were MrgX1 antag inactive, RGS4 act -11*, Kir21 inh -1.01, RGS4 inh inactive, MrgX1 allo act inactive, MrgX1 ag inactive, RGS4 activ val 94.0* and RGS4 act ctr 91.3*.
`CC(=O)Nc1cccc(NC(=O)c2cc(-c3cccnc3)nc3ccc(Cl)cc23)c1` gave MrgX1 antag inactive, RGS4 act -8.63*, Kir21 inh 1.03, RGS4 inh inactive, MrgX1 allo act inactive, MrgX1 ag inactive, RGS4 activ val 46.0* and RGS4 act ctr 0.0.
For O=C(CN1CCCC1)N1c2ccccc2Sc2ccccc21 the results were MrgX1 antag inactive, RGS4 act -9.52*, Kir21 inh -0.18, RGS4 inh inactive, MrgX1 allo act inactive, MrgX1 ag inactive, RGS4 activ val 92.0* and RGS4 act ctr 69.3*.
For Cc1ccccc1Sc1c(C#N)c(-c2ccccc2)nn1C the results were MrgX1 antag inactive, RGS4 act -8.28*, Kir21 inh -1.62, RGS4 inh inactive, MrgX1 allo act inactive, MrgX1 ag inactive, RGS4 activ val 88.0* and RGS4 act ctr 57.8*.
`CCOC(=O)c1c(-c2ccccc2)oc2ccc(O)c(CN3CCN(C)CC3)c12` gave MrgX1 antag inactive, RGS4 act -8.12*, Kir21 inh -9.27*, RGS4 inh inactive, MrgX1 allo act inactive, MrgX1 ag inactive, RGS4 activ val 69.0* and RGS4 act ctr 49.3*.
COC(=O)c1ccc(C2SCC(=O)N2Cc2ccccc2)cc1 (stereo unspecified) was read as MrgX1 antag inactive, RGS4 act inactive, Kir21 inh -0.04, RGS4 inh inactive, MrgX1 allo act inactive and MrgX1 ag inactive.
Screening COc1ccc2oc(=O)c(-c3nnc(NCc4ccco4)s3)cc2c1 returned MrgX1 antag inactive, RGS4 act inactive, Kir21 inh 1.09, RGS4 inh inactive, MrgX1 allo act inactive and MrgX1 ag inactive.
`Cc1cccc(C(=O)Nc2cccc3c2CCCC3)c1` gave MrgX1 antag inactive, RGS4 act inactive, Kir21 inh 0.02, RGS4 inh inactive, MrgX1 allo act inactive and MrgX1 ag inactive.
For C=CCn1c(=NC(=O)c2cccc(N3C(=O)CCC3=O)c2)sc2cccc(OC)c21 the results were MrgX1 antag inactive, RGS4 act -10.2*, Kir21 inh 0.39, RGS4 inh inactive, MrgX1 allo act inactive, MrgX1 ag inactive, RGS4 activ val 92.0* and RGS4 act ctr 72.8*.
`CC(C)(C)c1ccc(S(=O)(=O)O/N=C2/CCCCC2c2ccc([N+](=O)[O-])cc2[N+](=O)[O-])cc1` (stereo unspecified) gave MrgX1 antag inactive, RGS4 act inactive, Kir21 inh -0.79, RGS4 inh inactive, MrgX1 allo act inactive and MrgX1 ag inactive.
CSc1ccc(CN2CCN(C3CCCC3)C(CCO)C2)cc1 (stereo unspecified) was read as MrgX1 antag inactive, RGS4 act -8.9*, Kir21 inh 0.02, RGS4 inh inactive, MrgX1 allo act inactive, MrgX1 ag inactive, RGS4 activ val 88.5* and RGS4 act ctr 59.8*.
`CCOc1ccc(-n2cc(-c3ccccc3)c3c(N4CCOCC4)ncnc32)cc1` gave MrgX1 antag inactive, RGS4 act -8.17*, Kir21 inh 0.27, RGS4 inh inactive, MrgX1 allo act inactive, MrgX1 ag inactive, RGS4 activ val 61.5* and RGS4 act ctr 0.0.
For CN(CCC#N)C(=O)COC(=O)/C=C/c1cccs1 the results were MrgX1 antag inactive, RGS4 act inactive, Kir21 inh 1.09, RGS4 inh inactive, MrgX1 allo act inactive and MrgX1 ag inactive.
Screening Cc1ccc(/C=C/S(=O)(=O)Nc2ccc(C)cc2)cc1 returned MrgX1 antag inactive, RGS4 act -9.76*, Kir21 inh -0.69, RGS4 inh inactive, MrgX1 allo act inactive, MrgX1 ag inactive, RGS4 activ val 90.0* and RGS4 act ctr 44.3*.
`O=C(c1cccc(S(=O)(=O)N2CCCC2)c1)N1CCCc2ccccc21` gave MrgX1 antag inactive, RGS4 act inactive, Kir21 inh 0.13, RGS4 inh inactive, MrgX1 allo act inactive and MrgX1 ag inactive.
Cc1cccc(NC(=O)C2CCN(S(=O)(=O)c3c(C)nn(C)c3C)CC2)n1 was read as MrgX1 antag inactive, RGS4 act inactive, Kir21 inh -0.27, RGS4 inh inactive, MrgX1 allo act inactive and MrgX1 ag inactive.
Screening COc1ccc(C(=O)c2ccc(N3CCOCC3)c([N+](=O)[O-])c2)cc1 returned MrgX1 antag inactive, RGS4 act inactive, Kir21 inh 0.12, RGS4 inh inactive, MrgX1 allo act inactive and MrgX1 ag inactive.
Screening Cc1c(CC(=O)N2CCC(C(N)=O)CC2)c(=O)oc2cc3c(cc12)CCC1(CCCCC1)O3 returned MrgX1 antag inactive, RGS4 act -8.9*, Kir21 inh 2.64, RGS4 inh inactive, MrgX1 allo act inactive, MrgX1 ag inactive, RGS4 activ val 92.5* and RGS4 act ctr 78.3*.
Screening Cc1cccc(NC(=O)C2CCN(S(=O)(=O)c3c(C)c(C)cc(C)c3C)CC2)n1 returned MrgX1 antag inactive, RGS4 act -10.7*, Kir21 inh 0.93, RGS4 inh inactive, MrgX1 allo act inactive, MrgX1 ag inactive, RGS4 activ val 89.5* and RGS4 act ctr 64.3*.
Cc1cc(NC(=O)CSc2nnc(-c3ccc(S(=O)(=O)N4CCCC4)cc3)n2C)no1 was read as MrgX1 antag inactive, RGS4 act inactive, Kir21 inh 0, RGS4 inh inactive, MrgX1 allo act inactive and MrgX1 ag inactive.
S=c1[nH]nc(-c2n[nH]c3c2CCC3)n1/N=C/C=C/c1ccco1 was read as MrgX1 antag inactive, RGS4 act -9.08*, Kir21 inh 1.27, RGS4 inh inactive, MrgX1 allo act inactive, MrgX1 ag inactive, RGS4 activ val 89.0* and RGS4 act ctr 57.8*.
For O=C(O)c1cnccn1 the results were MrgX1 antag inactive, RGS4 act inactive, Kir21 inh 1.63, RGS4 inh inactive, MrgX1 allo act inactive and MrgX1 ag inactive.

High-throughput results as filed in PubChem.
